Reference: ChEMBL document CHEMBL1133005, “Improving the oral bioavailability of the iron chelator HBED by breaking the symmetry of the intramolecular H-bond network” (J Med Chem, 2000)
One block for each compound: values may come before it.

Key:
Format in all cases: physicochemical
[1] = Evaluated for ionization constant (pKa3) by titrations performed in absence of cosolvent and at a dielectric constant of 78; settings: no cosolvent; read-out: pKa3
[2] = Evaluated for ionization constant (pKa3) by titrations performed in the presence of EtOH at a dielectric constant of 63; settings: EtOH cosolvent; read-out: pKa3
Method in brief: (§1)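 pH-metric titration in mixed water/cosolvent media (MeOH or EtOH, depending on the ligand) at several cosolvent proportions, each proportion setting the dielectric constant. Electrode calibrated with pH 7.00 phosphate buffer and standardized after a blank titration by a nonlinear semiempirical fit. Readings were converted to pcH to give concentration-scale constants.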

[3] = Evaluated for ionization constant (pKa4) by titrations performed in absence of cosolvent and at a dielectric constant of 78; settings: no cosolvent; read-out: pKa4
[4] = Evaluated for ionization constant (pKa4) by titrations performed in the presence of EtOH at a dielectric constant of 63; settings: EtOH cosolvent; read-out: pKa4; method in brief: as §1
[5] = Evaluated for ionization constant (pKa5) by titrations performed in absence of cosolvent and at a dielectric constant of 78; settings: no cosolvent; read-out: pKa5
Method in brief: (§2)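 Potentiometric pH titration. The electrode is calibrated with pH 7.00 phosphate buffer. A blank titration before each set standardizes the electrode by a nonlinear semiempirical equation, and readings are converted to the concentration scale pcH = −log[H+]. Runs use varying amounts of MeOH or EtOH cosolvent, and aqueous pKa values are extrapolated by the Yasuda–Shedlovsky method. Low pKa values (pH < 2) are determined by spectrophotometric titration.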

[6] = Evaluated for ionization constant (pKa2) by titrations performed in absence of cosolvent and at a dielectric constant of 78; settings: no cosolvent, dielectric constant 78; read-out: pKa2
[7] = Evaluated for ionization constant (pKa2) by titrations performed in the presence of EtOH at a dielectric constant of 63; settings: EtOH cosolvent, dielectric constant 63; read-out: pKa2; method in brief: as §1
[8] = Partition coefficient (logP) (chloroform)
Method in brief: (§3)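 Free-ligand partition coefficients are measured by the pH-metric technique. This uses two linked titrations: a normal aqueous titration, then a two-phase titration in the presence of the partition solvent.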

[9] = Partition coefficient (logP) (cyclohexane); method in brief: as §3
[10] = Partition coefficient (logP); settings: octanol/water; method in brief: as §3
[11] = Evaluated for ionization constant (pKa1) by titrations performed in absence of cosolvent and at a dielectric constant of 78; settings: no cosolvent, dielectric constant 78; read-out: pKa1
[12] = Evaluated for ionization constant (pKa5) by titrations performed in the presence of MeOH at a dielectric constant of 49; settings: MeOH cosolvent; read-out: pKa5; method in brief: as §2
[13] = Evaluated for ionization constant (pKa5) by titrations performed in the presence of MeOH at a dielectric constant of 56; settings: MeOH cosolvent; read-out: pKa5; method in brief: as §2
[14] = Evaluated for ionization constant (pKa5) by titrations performed in the presence of MeOH at a dielectric constant of 62; settings: MeOH cosolvent; read-out: pKa5; method in brief: as §2
[15] = Evaluated for ionization constant (pKa3) by titrations performed in the absence of a cosolvent and at a dielectric constant of 78; settings: no cosolvent; read-out: pKa3
[16] = Evaluated for ionization constant (pKa6) by titrations performed using the method of Yasuda and Shedlovsky; settings: read-out: pKa6; method in brief: as §2
[17] = Evaluated for ionization constant (pKa3) by titrations performed in the presence of MeOH at a dielectric constant of 49; settings: MeOH cosolvent; read-out: pKa3; method in brief: as §1
[18] = Evaluated for ionization constant (pKa3) by titrations performed in the presence of MeOH at a dielectric constant of 56; settings: MeOH cosolvent; read-out: pKa3; method in brief: as §1
[19] = Evaluated for ionization constant (pKa3) by titrations performed in the presence of MeOH at a dielectric constant of 62; settings: MeOH cosolvent; read-out: pKa3; method in brief: as §1
[20] = Evaluated for ionization constant (pKa3) by titrations performed using the method of Yasuda and Shedlovsky; settings: read-out: pKa3
Method in brief: (§4)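 Aqueous constants were extrapolated by the Yasuda–Shedlovsky method from pH-metric titrations run at several MeOH or EtOH cosolvent levels. Electrode calibrated with pH 7.00 phosphate buffer and standardized after a blank titration. Values are expressed on the pcH (-log[H+]) concentration scale.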

[21] = Evaluated for ionization constant (pKa4) by titrations performed in the absence of a cosolvent and at a dielectric constant of 78; settings: no cosolvent; read-out: pKa4
[22] = Evaluated for ionization constant (pKa4) by titrations performed in the presence of MeOH at a dielectric constant of 49; settings: MeOH cosolvent; read-out: pKa4; method in brief: as §1
[23] = Evaluated for ionization constant (pKa4) by titrations performed in the presence of MeOH at a dielectric constant of 62; settings: MeOH cosolvent; read-out: pKa4; method in brief: as §1
[24] = Evaluated for ionization constant (pKa4) by titrations performed using the method of Yasuda and Shedlovsky; settings: read-out: pKa4; method in brief: as §2
[25] = Evaluated for ionization constant (pKa5) by titrations performed using the method of Yasuda and Shedlovsky; settings: read-out: pKa5; method in brief: as §2
[26] = Evaluated for ionization constant (pKa6) by titrations performed in the presence of MeOH at a dielectric constant of 56; settings: MeOH cosolvent, dielectric constant 56; read-out: pKa6; method in brief: as §2
[27] = Evaluated for ionization constant (pKa6) by titrations performed in the presence of MeOH at a dielectric constant of 62; settings: MeOH cosolvent, dielectric constant 62; read-out: pKa6; method in brief: as §2
[28] = Evaluated for ionization constant-1 (pKa1) by titrations performed in absence of a cosolvent at a dielectric constant of 78; settings: no cosolvent, dielectric constant 78; read-out: pKa1; method in brief: as §2
[29] = Evaluated for ionization constant (pKa2) by titrations performed in the presence of MeOH at a dielectric constant of 56; settings: MeOH cosolvent, dielectric constant 56; read-out: pKa2; method in brief: as §1
[30] = Evaluated for ionization constant (pKa2) by titrations performed in the absence of cosolvent and at a dielectric constant of 78; settings: no cosolvent, dielectric constant 78; read-out: pKa2
[31] = Evaluated for ionization constant (pKa4) by titrations performed in the presence of MeOH at a dielectric constant of 56; settings: MeOH cosolvent, dielectric constant 56; read-out: pKa4; method in brief: as §1
[32] = Evaluated for ionization constant (pKa6) by titrations performed in the presence of MeOH at a dielectric constant of 49; settings: MeOH cosolvent, dielectric constant 49; read-out: pKa6; method in brief: as §2
[33] = Evaluated for ionization constant (pKa3) by titrations performed in presence of a MeOH and at a dielectric constant of 49; settings: MeOH cosolvent; read-out: pKa3; method in brief: as §1
[34] = Evaluated for ionization constant (pKa3) by titrations performed in presence of a MeOH and at a dielectric constant of 56; settings: MeOH cosolvent; read-out: pKa3; method in brief: as §1
[35] = Evaluated for ionization constant (pKa3) by titrations performed in presence of a MeOH and at a dielectric constant of 62; settings: MeOH cosolvent; read-out: pKa3; method in brief: as §1
[36] = Evaluated for ionization constant (pKa4) by titrations performed in presence of a MeOH and at a dielectric constant of 49; settings: MeOH cosolvent; read-out: pKa4; method in brief: as §1
[37] = Evaluated for ionization constant (pKa4) by titrations performed in presence of a MeOH and at a dielectric constant of 56; settings: MeOH cosolvent; read-out: pKa4; method in brief: as §1
[38] = Evaluated for ionization constant (pKa4) by titrations performed in presence of a MeOH and at a dielectric constant of 62; settings: MeOH cosolvent; read-out: pKa4; method in brief: as §1
[39] = Evaluated for ionization constant (pKa2) by titrations performed in presence of a MeOH and at a dielectric constant of 49; settings: MeOH cosolvent, dielectric constant 49; read-out: pKa2; method in brief: as §1
[40] = Evaluated for ionization constant (pKa2) by titrations performed in presence of a MeOH and at a dielectric constant of 56; settings: MeOH cosolvent, dielectric constant 56; read-out: pKa2; method in brief: as §1
[41] = Evaluated for ionization constant (pKa2) by titrations performed in presence of a MeOH and at a dielectric constant of 62; settings: MeOH cosolvent, dielectric constant 62; read-out: pKa2; method in brief: as §1
[42] = Evaluated for ionization constant (pKa2) by titrations performed using method of Yasuda and Shedlovsky; settings: read-out: pKa2; method in brief: as §4
[43] = Evaluated for ionization constant (pKa1) by titrations performed in presence of a MeOH and at a dielectric constant of 56; settings: MeOH cosolvent, dielectric constant 56; read-out: pKa1; method in brief: as §1
[44] = Evaluated for ionization constant (pKa1) by titrations performed using method of Yasuda and Shedlovsky; settings: read-out: pKa1; method in brief: as §4
[45] = Evaluated for ionization constant (pKa1) by titrations performed in presence of a MeOH and at a dielectric constant of 62; settings: MeOH cosolvent, dielectric constant 62; read-out: pKa1; method in brief: as §1

pKa [1]: 7.64
pKa [2]: 7.5
pKa [3]: 2.91
pKa [4]: 2.75
pKa [5]: 0.9
pKa [6]: 10.9
pKa [7]: 11.4
logP [8]: 0.18
logP [9]: -1.3
logP [10]: 1.15
pKa [11]: 12.3
SMILES: CCOC(=O)CN(CCN(CC(=O)[O-])Cc1ccccc1O)Cc1ccccc1O.[Na+]

pKa [12]: 2.72
pKa [13]: 2.34
pKa [14]: 2.25
pKa [15]: 8.34
pKa [16]: 0.92
pKa [17]: 8.37
pKa [18]: 8.36
pKa [19]: 8.36
pKa [20]: 8.36
pKa [21]: 4.61
pKa [22]: 4.71
pKa [23]: 4.58
pKa [24]: 4.58
pKa [25]: 1.62
pKa [26]: 1.11
pKa [27]: 1.05
pKa [28]: 12.9
pKa [29]: 12.5
pKa [30]: 11.1
logP [8]: < -2
logP [9]: < -2
logP [10]: 0.16
pKa [31]: 4.57
pKa [32]: 1.18
SMILES: O=C(O)CN(CCN(CC(=O)O)Cc1ccccc1O)Cc1ccccc1O

pKa [33]: 5.4
pKa [34]: 5.46
pKa [35]: 5.58
pKa [20]: 5.7
pKa [36]: 0.69
pKa [37]: 0.82
pKa [38]: 1.1
pKa [24]: 1.4
pKa [39]: 11.9
pKa [40]: 11.6
pKa [41]: 11.3
pKa [42]: 10.9
logP [9]: 2.11
logP [10]: 2.86
pKa [43]: 12.9
pKa [44]: 12.2
pKa [45]: 12.6
SMILES: COC(=O)CN(CCN(CC(=O)OC)Cc1ccccc1O)Cc1ccccc1O
